Results from ChEMBL document CHEMBL1921735, “Antibacterial optimization of 4-aminothiazolyl analogues of the natural product GE2270 A: identification of the cycloalkylcarboxylic acids” (J Med Chem, 2011).
Values after ≈ are worked out from the molar mass of the structure shown. Active and inactive are the calls of the source.

What was measured:
[1] = test system: Staphylococcus aureus; assay: Antibacterial activity against methicillin-resistant Staphylococcus aureus isolate A4.018 by CLSI M07-A8 method; assay type: functional
[2] = test system: Staphylococcus aureus; assay: Antibacterial activity against GE2270-A-resistant Staphylococcus aureus harboring tufA G258D mutant gene by CLSI M07-A8 method; assay type: functional
[3] = test system: Streptococcus pyogenes; assay: Antibacterial activity against Streptococcus pyogenes ATCC BAA-595 by CLSI M07-A8 method; assay type: functional
In short: (§1)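 Broth microdilution MIC run per CLSI M07-A8 (2009).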

[4] = test system: Staphylococcus aureus; assay: Antibacterial activity against Staphylococcus aureus ATCC 49951 infected in CD1 mouse assessed as protection against bacterial infection administered 5 hrs post infection measured on day 5; assay type: functional
In short: (§2)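 Mouse lethal systemic infection: ip injection of 1 × 10^8 cfu/mouse (10−100× minimal lethal dose), E. faecalis in 50% sterile rat fecal extract, S. aureus in 0.9% NaCl. Therapy by tail-vein bolus at several doses, six mice per group. Started immediately for E. faecalis; at 1 and 5 h post-inoculation for S. aureus.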

[5] = test system: Escherichia coli; assay: Antibacterial activity against Escherichia coli S30 assessed as inhibition of protein synthesis after 2 hrs by luminescence analysis; conditions: S30, 2 h
[6] = test system: Enterococcus faecalis; assay: Antibacterial activity against Enterococcus faecalis isolate NB04025 infected in CD1 mouse assessed as protection against bacterial infection administered immediately after infection measured on day 5; assay type: functional; conditions: isolate NB04025, 120 h; in short: as §2
[7] = test system: Enterococcus faecium; assay: Antibacterial activity against Enterococcus faecium 7130724 by CLSI M07-A8 method; assay type: functional; in short: as §1
[8] = test system: Streptococcus pneumoniae; assay: Antibacterial activity against Streptococcus pneumoniae by CLSI M07-A8 method; assay type: functional, organism-based; in short: as §1
[9] = test system: Enterococcus faecalis; assay: Antibacterial activity against Enterococcus faecalis ATCC 29212 by CLSI M07-A8 method; assay type: functional; in short: as §1
[10] = Chemical stability of the compound in 15% v/v NaOH, 5% PEG-300, 0.9% saline, 55% v/v water at pH 7.2 to 7.8; assay type: physicochemical; conditions: buffer

Q: What does the source list for CNC(=O)C[C@@H]1NC(=O)c2csc(n2)-c2ccc(-c3nc(NC(=O)CCCCC(=O)O)cs3)nc2-c2csc(n2)-c2csc(n2)[C@H]([C@@H](O)c2ccccc2)NC(=O)CNC(=O)c2nc(sc2COC)[C@H](C(C)C)NC(=O)c2nc1sc2C?
A: MIC [1]: 0.125 µg/mL (≈ 0.102 µM); Activity [2]: inactive; MIC [3]: 4 µg/mL (≈ 3.27 µM); ED50 [4]: 10.5 mg/kg; IC50 [5]: 1200 nM; ED50 [6]: 5.5 mg/kg; MIC [7]: 0.125 µg/mL (≈ 0.102 µM); Activity [8]: Active; MIC [9]: 0.06 µg/mL (≈ 0.049 µM)

Q: Which Stability [10] does the source give for CNC(=O)C[C@@H]1NC(=O)c2csc(n2)-c2ccc(-c3nc(NC(=O)O[C@H]4CC[C@H](C(=O)O)CC4)cs3)nc2-c2csc(n2)-c2csc(n2)[C@H]([C@@H](O)c2ccccc2)NC(=O)CNC(=O)c2nc(sc2COC)[C@H](C(C)C)NC(=O)c2nc1sc2C here?
A: Its Stability is greater than 1 weeks.

Q: And the MIC [1]?
A: Its MIC is 0.125 µg/mL (≈ 0.0987 µM).

Q: And the MIC [3]?
A: Its MIC is 2 µg/mL (≈ 1.58 µM).

Q: What about the ED50 [4] of the same molecule?
A: The ED50 was 4.3 mg/kg.

Q: What about the ED50 [6] of the same molecule?
A: Its ED50 is 0.2 mg/kg.

Q: What about the MIC [7] of the same molecule?
A: The MIC was 0.03 µg/mL (≈ 0.0237 µM).

Q: And the Activity [8]?
A: Its Activity is “Active”.

Q: And the MIC [9]?
A: The MIC was 0.06 µg/mL (≈ 0.0474 µM).

Q: For CNC(=O)C[C@@H]1NC(=O)c2csc(n2)-c2ccc(-c3nc(NC(=O)CCCCN)cs3)nc2-c2csc(n2)-c2csc(n2)[C@H]([C@@H](O)c2ccccc2)NC(=O)CNC(=O)c2nc(sc2COC)[C@H](C(C)C)NC(=O)c2nc1sc2C, which MIC [1] is on record?
A: The MIC was 1 µg/mL (≈ 0.836 µM).

Q: And the MIC [3]?
A: The MIC was 4 µg/mL (≈ 3.35 µM).

Q: What about the IC50 [5] of the same molecule?
A: The IC50 was 1900 nM.

Q: And the MIC [7]?
A: The MIC was 1 µg/mL (≈ 0.836 µM).

Q: And the Activity [8]?
A: The Activity was “Active”.

Q: And the MIC [9]?
A: Its MIC is 0.5 µg/mL (≈ 0.418 µM).
